Measurements published in ChEMBL document CHEMBL3525963, “Tissue distribution and elimination of [14C]apixaban in rats” (Drug Metab Dispos, 2011).

Tests used:
Details in all cases: in vivo
Muscle tissue [1] = assay: Biodistribution in female Sprague-Dawley rat muscle at 5 mg/kg, po administered as single dose measured after 0.5 hrs; type: ADME, organism-based; design: dose 5 mg/kg, dosed compound name [14C]-apixaban, route oral
How it was run: (§1)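 [¹⁴C]Apixaban given by oral gavage at 5 mg/kg (100 μCi/kg) in 0.5% Tween 80 in Labrafil (1.0 mg/mL dosing solution) to rats fasted overnight through 4 h post-dose. One rat per time point; carcass frozen in hexane/dry ice. Quantitative whole-body autoradiography used 40 µm sagittal sections and a phosphor imaging plate calibrated with [¹⁴C]glucose standards (0.001–6.5 μCi/g). Read-out in µg eq apixaban/g; LLOQ 0.037 μg eq/g.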

Liver [2] = assay: Biodistribution in male Sprague-Dawley rat liver at 5 mg/kg, po administered as single dose measured after 24 hrs; type: ADME, organism-based; design: dose 5 mg/kg, dosed compound name [14C]-apixaban, route oral
How it was run: (§2)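 [14C]apixaban (1.0 mg/mL, 20 μCi/mL) in 0.5% Tween 80 in Labrafil, given by oral gavage at 100 μCi/kg to male rats (225-252 g) fasted overnight through 4 h post-dose. One rat per time point. Carcasses frozen in hexane/dry ice and cut into 40 µm sagittal sections. QWBA read on phosphor plates against [14C]glucose standards, reported as µg eq/g. LLOQ 0.037 µg eq/g.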

Lung = assay: Biodistribution in female Sprague-Dawley rat lung at 5 mg/kg, po administered as single dose measured after 1 hr; type: ADME, organism-based; design: dose 5 mg/kg, dosed compound name [14C]-apixaban, route oral; how it was run: as §1
Muscle tissue [3] = assay: Biodistribution in female Sprague-Dawley rat muscle at 5 mg/kg, po administered as single dose measured after 4 hrs; type: ADME, organism-based; design: dose 5 mg/kg, dosed compound name [14C]-apixaban, route oral; how it was run: as §1
Rattus norvegicus [4] = assay: Biodistribution in pregnant Sprague-Dawley rat placenta at 5 mg/kg, po administered as single dose measured after 48 hrs; type: ADME, organism-based; design: dose 5 mg/kg, dosed compound name [14C]-apixaban, route oral
How it was run: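 Pregnant SD rats (270-319 g) were fasted overnight and given one oral gavage of 5 mg/kg (100 μCi/kg) in 0.5% Tween 80 in Labrafil. One rat was euthanized per time point (0.5, 1, 4, 8, 24, 48 h) and the carcass frozen. 40 µm sagittal sections were phosphor-imaged against [14C]glucose standards and results reported as µg eq/g; LLOQ 0.037 µg eq/g.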

Rattus norvegicus [5] = assay: Biodistribution in male Sprague-Dawley rat brown fat at 5 mg/kg, po administered as single dose measured after 0.5 hrs; type: ADME, organism-based, Brown adipose tissue; design: dose 5 mg/kg, dosed compound name [14C]-apixaban, route oral
How it was run: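 Fasted male rats, 225-252 g, received [14C]apixaban by single oral gavage at 100 μCi/kg in 0.5% Tween 80/Labrafil. One rat was killed per time point and the carcass frozen. Tissue radioactivity was quantified by QWBA (40 µm sagittal sections, phosphor plate, [14C]glucose calibration) as µg eq apixaban/g, with LLOQ 0.037 μg eq/g.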

Pancreas [6] = assay: Biodistribution in female Sprague-Dawley rat pancreas at 5 mg/kg, po administered as single dose measured after 8 hrs; type: ADME, organism-based; design: dose 5 mg/kg, dosed compound name [14C]-apixaban, route oral; how it was run: as §1
Rattus norvegicus [7] = assay: Biodistribution in fetal brain of pregnant Sprague-Dawley rat at 5 mg/kg, po administered as single dose measured after 8 hrs; type: ADME, organism-based; design: dose 5 mg/kg, dosed compound name [14C]-apixaban, route oral
How it was run: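 Pregnant SD rats received a single oral gavage of [14C]apixaban at 5 mg/kg (100 μCi/kg; 1.0 mg/mL, 20 μCi/mL in 0.5% Tween 80/Labrafil) after fasting, one dam per time point. Frozen carcasses were cut into 40 µm sagittal sections and read by phosphor-imaging QWBA against [14C]glucose standards. Fetal tissue radioactivity is reported as µg eq/g, with LLOQ 0.037 µg eq/g.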

Adrenal gland = assay: Biodistribution in female Sprague-Dawley rat adrenal gland at 5 mg/kg, po administered as single dose measured after 24 hrs; type: ADME, organism-based; design: dose 5 mg/kg, dosed compound name [14C]-apixaban, route oral
How it was run: (§3)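 Quantitative whole-body autoradiography was run after a single 5 mg/kg (100 μCi/kg) oral gavage to fasted female or pregnant SD rats, one rat per time point. Carcasses were frozen in hexane/dry ice, and 40 µm sagittal sections were dried at −20°C for at least 48 h. Sections were exposed to a phosphor plate alongside [14C]glucose standards (0.001–6.5 µCi/g). Results are µg eq/g, with LLOQ 0.037 µg eq/g.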

Rattus norvegicus [8] = assay: Biodistribution in female Sprague-Dawley rat bone marrow at 5 mg/kg, po administered as single dose measured after 8 hrs; type: ADME, organism-based; design: dose 5 mg/kg, dosed compound name [14C]-apixaban, route oral
How it was run: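 [14C]apixaban (20 μCi/mL in dosing solution) in 0.5% Tween 80 in Labrafil given by oral gavage to fasted female rats, 206-213 g, at 100 μCi/kg. One rat per time point was euthanized and snap-frozen. Sagittal 40 µm whole-body sections were read by QWBA phosphor imaging against [14C]glucose standards. Results are in µg eq apixaban/g, with LLOQ 0.037 μg eq/g.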

Heart [9] = assay: Biodistribution in female Sprague-Dawley rat heart at 5 mg/kg, po administered as single dose measured after 8 hrs; type: ADME, organism-based; design: dose 5 mg/kg, dosed compound name [14C]-apixaban, route oral; how it was run: as §3
Liver [10] = assay: Biodistribution in female Sprague-Dawley rat liver at 5 mg/kg, po administered as single dose measured after 1 hr; type: ADME, organism-based; design: dose 5 mg/kg, dosed compound name [14C]-apixaban, route oral; how it was run: as §3
Harderian gland [11] = assay: Biodistribution in female Sprague-Dawley rat harderian gland at 5 mg/kg, po administered as single dose measured after 72 hrs; type: ADME, organism-based; design: dose 5 mg/kg, dosed compound name [14C]-apixaban, route oral; how it was run: as §3
Blood [12] = assay: AUC (0 to infinity) in male Sprague-Dawley rat blood at 5 mg/kg, po administered as single dose; type: ADME, organism-based; design: time infinity, dose 5 mg/kg, dosed compound name [14C]-apixaban, route oral
Rattus norvegicus [13] = assay: Biodistribution in pregnant Sprague-Dawley rat kidney cortex at 5 mg/kg, po administered as single dose measured after 0.5 hrs; type: ADME, organism-based; design: dose 5 mg/kg, dosed compound name [14C]-apixaban, route oral
Rattus norvegicus [14] = assay: Biodistribution in fetal kidney of pregnant Sprague-Dawley rat at 5 mg/kg, po administered as single dose measured after 8 hrs; type: ADME, organism-based; design: dose 5 mg/kg, dosed compound name [14C]-apixaban, route oral
How it was run: (§4)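 Fasted pregnant SD rats (n=6, 270-319 g) each received one oral gavage dose of [14C]apixaban, 5 mg/kg (100 μCi/kg), in 0.5% Tween 80/Labrafil. One rat was killed at each of 0.5, 1, 4, 8, 24 and 48 h. Carcasses were frozen in hexane/dry ice, cut into 40 µm sagittal sections, exposed to phosphor plates and quantified against [14C]glucose standards as µg eq/g. LLOQ was 0.037 µg eq/g.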

Pancreas [15] = assay: Biodistribution in male Sprague-Dawley rat pancreas at 5 mg/kg, po administered as single dose measured after 4 hrs; type: ADME, organism-based; design: dose 5 mg/kg, dosed compound name [14C]-apixaban, route oral; how it was run: as §2
[16] = Drug level in lactating Sprague-Dawley rat milk at 5 mg/kg, po administered as single dose after 0 to 24 hrs; type: ADME, organism-based; design: dose 5 mg/kg, dosed compound name [14C]-apixaban, route oral
Heart [17] = assay: Biodistribution in pregnant Sprague-Dawley rat heart at 5 mg/kg, po administered as single dose measured after 0.5 hrs; type: ADME, organism-based; design: dose 5 mg/kg, dosed compound name [14C]-apixaban, route oral
Brain = assay: Biodistribution in male Sprague-Dawley rat brain at 5 mg/kg, po administered as single dose measured after 8 hrs; type: ADME, organism-based; design: dose 5 mg/kg, dosed compound name [14C]-apixaban, route oral
Rattus norvegicus [18] = assay: Biodistribution in pregnant Sprague-Dawley rat brown fat at 5 mg/kg, po administered as single dose measured after 8 hrs; type: ADME, organism-based, Brown adipose tissue; design: dose 5 mg/kg, dosed compound name [14C]-apixaban, route oral
Harderian gland [19] = assay: Biodistribution in pregnant Sprague-Dawley rat harderian gland at 5 mg/kg, po administered as single dose measured after 24 hrs; type: ADME, organism-based; design: dose 5 mg/kg, dosed compound name [14C]-apixaban, route oral; how it was run: as §4
Blood [20] = assay: AUC (0 to infinity) in female Sprague-Dawley rat blood at 5 mg/kg, po administered as single dose; type: ADME, organism-based; design: time infinity, dose 5 mg/kg, dosed compound name [14C]-apixaban, route oral
Rattus norvegicus [21] = assay: Biodistribution in pregnant Sprague-Dawley rat amnion at 5 mg/kg, po administered as single dose measured after 24 hrs; type: ADME, organism-based; design: dose 5 mg/kg, dosed compound name [14C]-apixaban, route oral
Blood [22] = assay: Biodistribution in female Sprague-Dawley rat blood at 5 mg/kg, po administered as single dose measured after 24 hrs; type: ADME, organism-based; design: dose 5 mg/kg, dosed compound name [14C]-apixaban, route oral; how it was run: as §3
Rattus norvegicus [23] = assay: Biodistribution in male Sprague-Dawley rat pituitary gland at 5 mg/kg, po administered as single dose measured after 8 hrs; type: ADME, organism-based; design: dose 5 mg/kg, dosed compound name [14C]-apixaban, route oral

SMILES: COc1ccc(-n2nc(C(N)=O)c3c2C(=O)N(c2ccc(N4CCCC[14C]4=O)cc2)CC3)cc1
- Radiolabel recovery (Muscle tissue [1]): 0.23 ugequiv/g
- Radiolabel recovery (Liver [2]): < 0.037 ugequiv/g
- Radiolabel recovery (Lung): 0.883 ugequiv/g
- Radiolabel recovery (Muscle tissue [3]): 0.29 ugequiv/g
- Radiolabel recovery (Rattus norvegicus [4]): Not detected assumed BLQ
- Radiolabel recovery (Rattus norvegicus [5]): 0.46 ugequiv/g
- Radiolabel recovery (Pancreas [6]): 0.19 ugequiv/g
- Radiolabel recovery (Rattus norvegicus [7]): < 0.037 ugequiv/g
- Radiolabel recovery (Adrenal gland): Not detected assumed BLQ
- Radiolabel recovery (Rattus norvegicus [8]): 0.15 ugequiv/g
- Radiolabel recovery (Heart [9]): 0.11 ugequiv/g
- Radiolabel recovery (Liver [10]): 4.31 ugequiv/g
- Radiolabel recovery (Harderian gland [11]): Not detected assumed BLQ
- AUC (Blood [12]): 4300 ngequiv.hr/g
- Radiolabel recovery (Rattus norvegicus [13]): 2.11 ugequiv/g
- Radiolabel recovery (Rattus norvegicus [14]): Not sampled as not visualised in autoradiograph
- Radiolabel recovery (Pancreas [15]): 0.55 ugequiv/g
- Radiolabel recovery [16]: 4.6 µg/mL
- Radiolabel recovery (Heart [17]): 0.68 ugequiv/g
- Radiolabel recovery (Brain): < 0.037 ugequiv/g
- Radiolabel recovery (Rattus norvegicus [18]): 0.06 ugequiv/g
- Radiolabel recovery (Harderian gland [19]): Not detected assumed BLQ
- AUC (Blood [20]): 3780 ngequiv.hr/g
- Radiolabel recovery (Rattus norvegicus [21]): 3.52 ugequiv/g
- Radiolabel recovery (Blood [22]): Not detected assumed BLQ
- Radiolabel recovery (Rattus norvegicus [23]): 0.07 ugequiv/g
